{
  "source": "ChEMBL document CHEMBL4196021",
  "about": "“Targeting G-quadruplex DNA structures in the telomere and oncogene promoter regions by benzimidazole‒carbazole ligands” (Eur J Med Chem, 2018)",
  "key": {"Quadruplex DNA [1]": {"test_system": "Quadruplex DNA", "assay": "Binding affinity to human c-Kit1 G-quadruplex DNA at 0.6 uM after 5 mins in presence of KCl by fluorescence spectroscopic method", "assay_type": "nucleic-acid assay", "outline": "(§1)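 Fluorescence titration at 25 °C with 0.6 µM ligand in 10 mM Tris-HCl pH 7.4, 100 mM KCl, 0.1 mM EDTA. Preformed G4 DNA was added stepwise, with 5 min incubation before each spectrum. Excitation 330 nm; emission 350–550 nm, slit 5 nm.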"}, "Quadruplex DNA [2]": {"test_system": "Quadruplex DNA", "assay": "Binding affinity to human telomeric G-quadruplex DNA at 0.6 uM after 5 mins in presence of KCl by fluorescence spectroscopic method", "assay_type": "nucleic-acid assay", "outline": "as §1"}, "Quadruplex DNA [3]": {"test_system": "Quadruplex DNA", "assay": "Binding affinity to human Bcl2 G-quadruplex DNA at 0.6 uM after 5 mins in presence of KCl by fluorescence spectroscopic method", "assay_type": "nucleic-acid assay", "outline": "as §1"}, "Quadruplex DNA [4]": {"test_system": "Quadruplex DNA", "assay": "Binding affinity to human c-Kit2 G-quadruplex DNA at 0.6 uM after 5 mins in presence of KCl by fluorescence spectroscopic method", "assay_type": "nucleic-acid assay", "outline": "as §1"}, "Quadruplex DNA [5]": {"test_system": "Quadruplex DNA", "assay": "Binding affinity to human VEGF G-quadruplex DNA at 0.6 uM after 5 mins in presence of KCl by fluorescence spectroscopic method", "assay_type": "nucleic-acid assay", "outline": "as §1"}, "Quadruplex DNA [6]": {"test_system": "Quadruplex DNA", "assay": "Induction of conformational changes in human telomeric G-quadruplex DNA assessed as inversion from potassium ion stabilized hybrid type mixed parallel/antiparallel G-quadruplex to stable telomere parallel-stranded G-quadruplex after 5 mins in presence of KCl by CD spectroscopic method", "assay_type": "nucleic-acid assay", "outline": "(§2)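 CD spectra of 5 µM G4 DNA in 10 mM Tris-HCl pH 7.4, 100 mM KCl, 0.1 mM EDTA, with or without ligand. Mixtures were heated 95 °C for 5 min and slowly cooled to room temperature. Recorded 200–400 nm at 25 °C, 100 nm/min, 2 s response, 1 cm cell; average of three scans.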"}, "Quadruplex DNA [7]": {"test_system": "Quadruplex DNA", "assay": "Binding affinity to human c-Myc G-quadruplex DNA assessed as stabilization of parallel stranded topology after 5 mins in presence of KCl by CD spectroscopic method", "assay_type": "nucleic-acid assay", "outline": "as §2"}, "Quadruplex DNA [8]": {"test_system": "Quadruplex DNA", "assay": "Binding affinity to human c-Kit1 G-quadruplex DNA assessed as stabilization of parallel stranded topology after 5 mins in presence of KCl by CD spectroscopic method", "assay_type": "nucleic-acid assay", "outline": "as §2"}, "Quadruplex DNA [9]": {"test_system": "Quadruplex DNA", "assay": "Binding affinity to human c-Kit2 G-quadruplex DNA assessed as stabilization of parallel stranded topology after 5 mins in presence of KCl by CD spectroscopic method", "assay_type": "nucleic-acid assay", "outline": "as §2"}, "Quadruplex DNA [10]": {"target": "Quadruplex DNA", "assay": "Displacement of thiazole orange from human telomeric G-quadruplex DNA after 5 mins in presence of KCl by fluorescence assay", "assay_type": "nucleic-acid assay", "outline": "(§3)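 Thiazole orange displacement from a G4 DNA–TO complex (1 µM TO + 0.5 µM G4 DNA) in 10 mM Tris-HCl pH 7.4, 100 mM KCl, 0.1 mM EDTA. Ligand was added in increasing steps, with 5 min incubation each. Fluorescence read at ex 501/em 531 nm; % displacement = 100 − (Ft/F0 × 100). DC50 is the ligand concentration giving 50% displacement, read from plots; average of two independent experiments.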"}, "Quadruplex DNA [11]": {"target": "Quadruplex DNA", "assay": "Displacement of thiazole orange from human c-Myc G-quadruplex DNA after 5 mins in presence of KCl by fluorescence assay", "assay_type": "nucleic-acid assay", "outline": "as §3"}, "Quadruplex DNA [12]": {"target": "Quadruplex DNA", "assay": "Displacement of thiazole orange from human c-Kit1 G-quadruplex DNA after 5 mins in presence of KCl by fluorescence assay", "assay_type": "nucleic-acid assay", "outline": "as §3"}, "Quadruplex DNA [13]": {"target": "Quadruplex DNA", "assay": "Displacement of thiazole orange from human c-Kit2 G-quadruplex DNA after 5 mins in presence of KCl by fluorescence assay", "assay_type": "nucleic-acid assay", "outline": "as §3"}, "Quadruplex DNA [14]": {"target": "Quadruplex DNA", "assay": "Displacement of thiazole orange from human VEGF G-quadruplex DNA after 5 mins in presence of KCl by fluorescence assay", "assay_type": "nucleic-acid assay", "outline": "as §3"}, "Calf thymus DNA": {"test_system": "Calf thymus DNA", "assay": "Displacement of thiazole orange from calf thymus duplex DNA after 5 mins in presence of KCl by fluorescence assay", "assay_type": "nucleic-acid assay, Bos taurus"}, "Quadruplex DNA [15]": {"test_system": "Quadruplex DNA", "assay": "Binding affinity to human c-Myc G-quadruplex DNA assessed as change in melting temperature in presence of KCl by CD spectroscopic method", "assay_type": "nucleic-acid assay", "outline": "(§4)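 CD melting of 5 µM G4 DNA in 10 mM Tris-HCl pH 7.4, 25 mM KCl, 0.1 mM EDTA. Ligand was present during folding (heating, slow cooling). Spectra 200–400 nm over 20–96 °C in 2 °C steps, buffer blank subtracted. Tm was taken from normalized ellipticity at the positive maximum (262 nm for promoter G4s). ΔTm = ligand-bound minus DNA alone; average of two independent experiments.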"}, "Quadruplex DNA [16]": {"test_system": "Quadruplex DNA", "assay": "Binding affinity to human c-Kit1 G-quadruplex DNA assessed as change in melting temperature in presence of KCl by CD spectroscopic method", "assay_type": "nucleic-acid assay", "outline": "as §4"}, "Quadruplex DNA [17]": {"test_system": "Quadruplex DNA", "assay": "Binding affinity to human c-Kit2 G-quadruplex DNA assessed as change in melting temperature in presence of KCl by CD spectroscopic method", "assay_type": "nucleic-acid assay", "outline": "as §4"}, "Quadruplex DNA [18]": {"test_system": "Quadruplex DNA", "assay": "Binding affinity to human 77-mer c-Myc G-quadruplex DNA assessed as inhibition of Taq DNA polymerase-mediated DNA synthesis by measuring generation of premature chain termination products using 32P-labeled primer after 30 mins by polymerase stop assay", "assay_type": "nucleic-acid assay", "outline": "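Template of 10 nM single-stranded 77-mer c-MYC with the G-quadruplex-forming sequence, annealed to 32P-labeled plus cold primer (15 nM) in Tris-HCl pH 7.4 with 5 mM KCl. Annealing was 95 °C for 5 min then slow cooling, with ligand added before annealing. Extension with Taq polymerase (5 mM MgCl2, 0.5 mM DTT, 0.2 mM dNTPs) ran 30 min at 48 or 40 °C. Products were resolved on 15% urea denaturing PAGE and read by phosphorimaging.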"}, "Quadruplex DNA [19]": {"test_system": "Quadruplex DNA", "assay": "Stabilization of c-Myc G-quadruplex DNA in human HeLa cells assessed as decrease in c-Myc mRNA level at 5 uM after 24 hrs by RT-PCR method relative to control", "assay_type": "cell-based", "parameters": "scale not given: the % may be the effect or the level left", "outline": "(§5)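 HeLa cells exposed to increasing ligand concentrations (5 and 10 µM named) for 24 h, with DMSO-treated cells as control. Total RNA was extracted with TRI reagent and DNase I-treated. c-MYC and VEGF transcripts were quantified by qRT-PCR, normalized to GAPDH, and expressed as relative fold change.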"}, "Quadruplex DNA [20]": {"test_system": "Quadruplex DNA", "assay": "Stabilization of c-Myc G-quadruplex DNA in human HeLa cells assessed as decrease in c-Myc mRNA level at 10 uM after 24 hrs by RT-PCR method relative to control", "assay_type": "cell-based", "parameters": "scale not given: the % may be the effect or the level left", "outline": "as §5"}, "Quadruplex DNA [21]": {"test_system": "Quadruplex DNA", "assay": "Stabilization of c-Myc G-quadruplex DNA in human HeLa cells assessed as decrease in c-Myc mRNA level after 24 hrs by RT-PCR method", "assay_type": "cell-based", "outline": "as §5"}, "Quadruplex DNA [22]": {"test_system": "Quadruplex DNA", "assay": "Stabilization of VEGF G-quadruplex DNA in human HeLa cells assessed as decrease in VEGF mRNA level at 10 uM after 24 hrs by RT-PCR method relative to control", "assay_type": "cell-based", "parameters": "scale not given: the % may be the effect or the level left", "outline": "as §5"}, "HeLa": {"test_system": "HeLa", "assay": "Effect on GADPH mRNA level in human HeLa cells assessed as decrease in VEGF mRNA level at 2.5 to 10 uM after 24 hrs by RT-PCR method", "assay_type": "cell-based"}, "MCF7": {"test_system": "MCF7", "assay": "Cytotoxicity against human MCF7 cells assessed as reduction in cell viability after 72 hrs by MTT assay", "assay_type": "functional, cell-based", "outline": "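HeLa and MCF7 cells in log phase were seeded for 24 h, then exposed to a range of ligand concentrations for 72 h. MTT (5 mg/ml stock) was added for 4 h, formazan dissolved in DMSO, and absorbance read at 570 nm. Three independent experiments in triplicate, mean ± SD.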"}},
  "note": "Active and inactive are the calls of the source. No cut-off for these calls is given here.",
  "data": [
    {"molecule": "CN(C)CCCCn1c2ccc(-c3nc4ccc(N5CCN(CCO)CC5)cc4[nH]3)cc2c2cc(-c3nc4ccc(N5CCN(CCO)CC5)cc4[nH]3)ccc21", "values": [
      {"measurement": "Activity", "setting": "Quadruplex DNA [1]", "result": "Active"},
      {"measurement": "Activity", "setting": "Quadruplex DNA [2]", "result": "Active"},
      {"measurement": "Activity", "setting": "Quadruplex DNA [3]", "result": "Active"},
      {"measurement": "Activity", "setting": "Quadruplex DNA [4]", "result": "Active"},
      {"measurement": "Activity", "setting": "Quadruplex DNA [5]", "result": "Active"},
      {"measurement": "Activity", "setting": "Quadruplex DNA [6]", "result": "Active"},
      {"measurement": "Activity", "setting": "Quadruplex DNA [7]", "result": "Active"},
      {"measurement": "Activity", "setting": "Quadruplex DNA [8]", "result": "Active"},
      {"measurement": "Activity", "setting": "Quadruplex DNA [9]", "result": "Active"},
      {"measurement": "DC50", "setting": "Quadruplex DNA [10]", "result": 1130, "unit": "nM"},
      {"measurement": "DC50", "setting": "Quadruplex DNA [11]", "result": 830, "unit": "nM"},
      {"measurement": "DC50", "setting": "Quadruplex DNA [12]", "result": 860, "unit": "nM"},
      {"measurement": "DC50", "setting": "Quadruplex DNA [13]", "result": 650, "unit": "nM"},
      {"measurement": "DC50", "setting": "Quadruplex DNA [14]", "result": 780, "unit": "nM"},
      {"measurement": "DC50", "setting": "Calf thymus DNA", "result": 6940, "unit": "nM"},
      {"measurement": "ΔTm", "setting": "Quadruplex DNA [15]", "result": 7.35, "unit": "°C"},
      {"measurement": "ΔTm", "setting": "Quadruplex DNA [16]", "result": 24.7, "unit": "°C"},
      {"measurement": "ΔTm", "setting": "Quadruplex DNA [17]", "result": 23.3, "unit": "°C"},
      {"measurement": "Activity", "setting": "Quadruplex DNA [18]", "result": "Dose-dependent effect"},
      {"measurement": "Activity", "setting": "Quadruplex DNA [19]", "result": 49, "unit": "%"},
      {"measurement": "Activity", "setting": "Quadruplex DNA [20]", "result": 71, "unit": "%"},
      {"measurement": "Activity", "setting": "Quadruplex DNA [21]", "result": "Dose-dependent effect"},
      {"measurement": "Activity", "setting": "Quadruplex DNA [22]", "result": 68, "unit": "%"},
      {"measurement": "Activity", "setting": "HeLa", "result": "Non-Toxic"},
      {"measurement": "Activity", "setting": "MCF7", "result": "Dose-dependent effect"},
      {"measurement": "IC50", "setting": "MCF7; MCF7, 72 h", "result": 11400, "unit": "nM"}
    ]}
  ]
}
